Our source for the IC50 values is ChEMBL document CHEMBL1136311, “Growth inhibition activity of thioacetal artemisinin derivatives against human umbilical vein endothelial cells” (Bioorg Med Chem Lett, 2003).

For the test, the system named is HUVEC. As to the kind of experiment: Inhibitory activity against human umbilical vein endothelial cells (HUVEC) was assayed using MTT colorimetric proliferation assay. The format is functional, cell-based. A digest of the protocol: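 HUVEC grown in EGM-2 medium with growth factor, seeded at 10,000 cells/well and left 4 h to adhere. Test compounds diluted in the medium were added. Incubation in a 5% CO₂ humidified atmosphere, then viability read by MTT colorimetric proliferation assay. Growth inhibition reported as IC50.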
(In general: Formazan colour is commonly taken as a measure of viable cells.)

In general, IC50 refers to the concentration that inhibits the measured activity by half. With `CC(=O)S[C@H]1O[C@@H]2O[C@]3(C)CC[C@H]4[C@H](C)CC[C@@H]([C@H]1C)[C@@]24OO3`, the 50% inhibitory concentration (IC50) is 4.56 µM.

For the compound `C[C@H]1[C@H](S)O[C@@H]2OC3(C)CC[C@H]4[C@H](C)CC[C@@H]1[C@@]24OO3` (single isomer, unassigned), the IC50 was 1.29 µM.

Compound `C[C@H]1[C@@H]2CC[C@@H](C)[C@@H]3CCC4(C)OO[C@@]23[C@H](O[C@@H]1S(=O)(=O)c1ccccc1)O4` (single isomer, unassigned) gave an IC50 of 1.74 µM.

Consider `C[C@@H]1[C@@H]2CC[C@@H](C)[C@@H]3CCC4(C)O[C@@H](O[C@@H]1S(=O)(=O)c1ccccc1)[C@]23O4` (single isomer, unassigned), for which the IC50 was greater than 50 µM.

`C[C@H]1[C@@H](Sc2ccccc2)O[C@@H]2OC3(C)CC[C@H]4[C@H](C)CC[C@@H]1[C@@]24O3` (single isomer, unassigned) gave an IC50 greater than 50 µM.

The compound `C[C@H]1[C@H](Oc2ccccc2)O[C@@H]2OC3(C)CC[C@H]4[C@H](C)CC[C@@H]1[C@@]24OO3` (single isomer, unassigned) registered an IC50 of 31 µM.

In the case of `C[C@H]1[C@@H](Oc2ccccc2)O[C@@H]2OC3(C)CC[C@H]4[C@H](C)CC[C@@H]1[C@@]24OO3` (single isomer, unassigned), the midpoint of inhibition, the IC50, lay at 33.8 µM.

In turn, `C[C@H]1[C@H](S(=O)(=O)c2ccccc2)O[C@@H]2OC3(C)CC[C@H]4[C@H](C)CC[C@@H]1[C@@]24OO3` (single isomer, unassigned) came in with an IC50 of 12.8 µM.

In turn, `C[C@H]1[C@H](Sc2ccccc2)O[C@@H]2OC3(C)CC[C@H]4[C@H](C)CC[C@@H]1[C@@]24OO3` (single isomer, unassigned) gave an IC50 of 0.93 µM.

The compound `C[C@@H]1[C@@H]2CC[C@@H](C)[C@@H]3CCC4(C)OO[C@@]23[C@H](O[C@@H]1S(=O)(=O)c1ccccc1)O4` (single isomer, unassigned) showed an IC50 of 18.2 µM.

In the case of `C[C@H]1[C@@H](Sc2ccccc2)O[C@@H]2OC3(C)CC[C@H]4[C@H](C)CC[C@@H]1[C@@]24OO3` (single isomer, unassigned), it took 5.24 µM to reach half-maximal inhibition (IC50).

As for `C[C@@H]1CC[C@H]2[C@@H](C)C(=O)O[C@@H]3O[C@@]4(C)CC[C@@H]1[C@]32OO4` [ARTEMISININ], the IC50 was greater than 50 µM.

`CCO[C@H]1O[C@@H]2O[C@@]3(C)CC[C@H]4[C@H](C)CC[C@@H]([C@H]1C)[C@@]24OO3` [ARTEMOTIL] had an IC50 greater than 50 µM.

As to `C[C@H]1[C@@H](O)O[C@@H]2O[C@@]3(C)CC[C@H]4[C@H](C)CC[C@@H]1[C@@]24OO3` [ARTENIMOL], the IC50 was determined as 8.91 µM.

For the compound `C[C@@H]1CC[C@H]2[C@@H](C)C(=O)O[C@@H]3O[C@@]4(C)CC[C@@H]1[C@]32O4` [DEOXYARTEMISININ], the IC50 was greater than 50 µM.
